MEKK2wt PB1 HTS – raises or lowers MEK5 binding to wildtype human MEKK2 PB1 domain. Q9Y2U5. bead flow cytometry, Alexa488-MEK5 binding to MEKK2 WT; actives lie on both sides. binding response (% of control), % at 10 µM. hit rate 1.1% among 290,000. AID 1531; in the data active = binding response below about 67% or above about 130%
MEKK3 PB1 HTS – MEKK3-MEK5 PB1 interaction, increase or decrease | binding response (% of control), % at 10 µM | bead-based flow cytometry, Alexa488-MEK5 binding to MEKK3; actives lie on both sides; 0 = blocked by unlabeled MEK5, 100 = vehicle | hit rate 1.4% among 290,000 | Q99759;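 active = binding response more than 3 SD above or below the average of its plate-row segment, actives on both sides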;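 also: Alexa488 bead fluorescence after subtracting the streptavidin-only scavenger bead signal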
Target sequence (Q99759 whole entry, looked up): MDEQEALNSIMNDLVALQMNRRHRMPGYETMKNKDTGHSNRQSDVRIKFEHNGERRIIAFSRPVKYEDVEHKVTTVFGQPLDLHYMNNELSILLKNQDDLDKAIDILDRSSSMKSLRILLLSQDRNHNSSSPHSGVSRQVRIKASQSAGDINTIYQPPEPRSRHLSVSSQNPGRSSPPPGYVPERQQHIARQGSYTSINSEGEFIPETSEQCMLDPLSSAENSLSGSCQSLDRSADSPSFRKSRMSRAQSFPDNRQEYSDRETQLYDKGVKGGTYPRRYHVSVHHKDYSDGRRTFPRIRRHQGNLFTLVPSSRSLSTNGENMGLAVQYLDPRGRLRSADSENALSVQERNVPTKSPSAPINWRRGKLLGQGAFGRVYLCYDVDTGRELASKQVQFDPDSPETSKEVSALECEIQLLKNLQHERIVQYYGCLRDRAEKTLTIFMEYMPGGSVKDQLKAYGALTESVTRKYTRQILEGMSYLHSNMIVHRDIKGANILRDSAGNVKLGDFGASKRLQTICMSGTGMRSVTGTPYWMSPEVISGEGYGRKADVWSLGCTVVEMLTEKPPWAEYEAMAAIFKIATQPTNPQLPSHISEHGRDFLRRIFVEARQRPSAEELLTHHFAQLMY
MEKK2mut PB1 HTS – signal of MEK5 binding to mutant human MEKK2 PB1 domain | bead flow cytometry, Alexa488-MEK5 binding to MEKK2 mutant | percent response, % at 10 µM | hit rate 0.35% among 290,000 | AID 1530; in the data active = percent response above about 24%, passing the limit was not always enough
Arr AP2 block – inhibitors of human beta-arrestin and AP2 interaction | FITC-arrestin peptide / GST-AP2 beads, flow cytometry; AP2 beta2 appendage carries R879A mutation | inhibition, % at 10 µM | hit rate 0.31% among 340,000;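 active = inhibition above a set limit, near 3 SD of compounds lacking own fluorescence, cut at about 54% in these data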;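 also: plate controls were DMSO wells for no effect and 5 µM unlabelled arrestin peptide for full effect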
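System: GST-AP2 R879A glutathione beads; medium: PBS, Tween 20 0.05%, BSA 0.1%; reagent: fluorescein-tagged arrestin peptide at 50 nM final; schedule: pre-incubation 12 min, peptide binding 1 h, room temperature; detection: flow cytometry, FL1 (488/535 nm); read-out: inhibition as reduced fluorescein signal on beads, percent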
MEKK2wt confirm – raises or lowers MEK5 binding to wildtype human MEKK2, retest | shares compounds with MEKK3 PB1 HTS | bead flow cytometry, Alexa488-MEK5 binding to MEKK2 WT; actives lie on both sides | binding response (% of control), % at 10 µM | hit rate 2.4% among 5,900; in the data active = binding response below about 16% or above about 210%; inactive = in between
MEKK2mut-MEK5 – signal of MEK5 binding to mutant human MEKK2, retest; shares compounds with MEKK3 PB1 HTS; bead flow cytometry, Alexa488-MEK5 binding to MEKK2 mutant; percent response, % at 10 µM; hit rate 2% among 5,900; AID 1893; in the data active = percent response mostly above about 71%, no sharp cut-off; inactive = mostly below about 38%;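 also: higher means compound restores mutant binding toward wildtype level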
MEKK3 confirm – confirmation of inhibitors of MEK5 binding to human MEKK3; AID 1894; hit rate 1.8% among 5,900; binding response (% of control), % at 10 µM; bead flow cytometry, Alexa488-MEK5 binding to MEKK3; active compounds read low; shares compounds with MEKK3 PB1 HTS;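 active = binding response below 72% of control, or above a set upper limit, though filed actives all read lower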;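 also: 100% = DMSO only wells and 0% = binding blocked by excess unlabeled MEK5; lower values mean stronger disruption of MEK5 binding to MEKK3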
Starred values were filed as active, the others as inactive; . = not tested or not shown; [ ] = remark or other dose. Shown are actives, neighbours in structure and some others; about 2.3% of the full set was active somewhere.

SMILES	MEKK2wt PB1 HTS	MEKK3 PB1 HTS	MEKK2mut PB1 HTS	Arr AP2 block	MEKK2wt confirm	MEKK2mut-MEK5	MEKK3 confirm
CCOC(=O)C1(C)NC(c2cccc(C)c2)C2C(=O)N(c3ccccc3)C(=O)C21 (stereo not given)	97	99	1	13	.	.	.
FC(F)Oc1ccc(NC(=S)N2CCc3ccccc32)cc1	74	82	-16	-4	.	.	.
CCCCC1=CC2=C(c3ccco3)C(=O)C(C)(OC(=O)c3ccc(OC)cc3)C(=O)C2=CN1CCN1CCOCC1 (stereo not given)	142*	95	6	6	108	2	94
Cc1cccc(-n2c(O)c(C=NCc3ccccn3)c3ccccc3c2=O)c1	107	123	1	10	.	.	.
COC(=O)N/N=C/c1cc(Cl)c(OCc2ccc(F)cc2)c(OC)c1	105	128*	0	24	106	3	102
CCOc1ccc(NC(=O)CC2C(=O)N(c3ccccc3)C(=S)N2Cc2ccccn2)cc1 (stereo not given)	1.0*[inhibitor]	1.0*[inhibitor]	-18	-5	107	3	101
CC(=O)Nc1ccc(S(=O)(=O)NCC2CCC(C(=O)NCc3ccccc3)CC2)cc1 (stereo not given)	129	138*	1	-8	101	4	101
Cc1cc(-c2nn(-c3ccccc3F)cc2CN2CCC(C(N)=O)CC2)c(C)s1	114	99	7	22	.	.	.
CCN(CC)CCNC(=O)c1ccc(NC(=O)C2CCN(c3ncnc4sc(C)c(C)c34)CC2)cc1	147*	105	16	-7	-5.0*[inhibitor]	9	90
O=C(C[n+]1ccc(/C=C/c2ccccc2)cc1)c1ccc2c(c1)OCCO2	174*	101	32	37	142	23	97
O=C(/C=C\c1ccccc1OC(=O)c1ccccc1F)c1cc2ccccc2o1	103	135*	0	3	105	0	109
O=C(O)CC(C(=O)O)N1C(=O)/C(=C/C=C/c2ccco2)SC1=S (stereo not given)	81	81	-24	13	.	.	.
CCO[C@H]1OC(C(=O)NCc2nc3ccccc3[nH]2)=C[C@@H](C2CC2)[C@@H]1CCCO	2.0*[inhibitor]	1.0*[inhibitor]	12	10	100	-2	101
O=C(CNc1cccc(S(=O)(=O)N2CCCC2)c1)Nc1ccc(F)cc1F	.	.	.	-11	.	.	.
Cc1ccc(C)c(NC(=O)c2ccc(S(=O)(=O)C(F)F)cc2)c1	109	132*	1	-3	99	-3	101
C[C@H]1CN(S(=O)C(C)(C)C)[C@H](CCO)/C1=C\CCO (stereo not given in full)	.	.	.	6	.	.	.
CCOC(=O)C1(C(=O)OCC)NC(=O)CC1C(C)C (stereo not given)	.	.	.	-23	.	.	.
COCCNC(=S)NC1CC2CCCC(C1)N2Cc1cccs1 (stereo not given)	86	82*[inhibitor]	-10	-6	99	-2	97
COc1cc(CN2CCN(C(C)C)C(CCO)C2)ccc1OCc1ccccc1 (stereo not given)	110	112	0	-7	.	.	.
CC(=O)c1c(C)[nH]c(C(=O)OCC(=O)N(CC(C)C)C2CCS(=O)(=O)C2)c1C (stereo not given)	.	.	.	-1	.	.	.
OC(CNCCc1ccc(C(F)(F)F)cc1)COC(c1ccccc1)c1ccccc1 (stereo not given)	191*	111	46*	3	146	20	97
Cc1sc2nc(CN3CCC(C)CC3)nc(Cl)c2c1C	111	161*	6	.	97	-3	95
COc1ccc(C(OCC(O)CNCCc2ccc(S(N)(=O)=O)cc2)c2ccc(OC)cc2)cc1 (stereo not given)	121	100	11	-16	.	.	.
Cc1noc(C)c1COc1ccc(C(=O)OC(C)C(=O)Nc2ccc(S(=O)(=O)N3CCOCC3)cc2)cc1 (stereo not given)	105	152*	2	2	99	-2	104
CC(OC(=O)/C=C/c1cccs1)C(=O)Nc1ccc(C(N)=O)cc1 (stereo not given)	.	.	.	2	.	.	.
SMILES	MEKK2wt PB1 HTS	MEKK3 PB1 HTS	MEKK2mut PB1 HTS	Arr AP2 block	MEKK2wt confirm	MEKK2mut-MEK5	MEKK3 confirm
O=C(/C(=N\Nc1ccc(Br)cc1)Sc1nnnn1-c1ccccc1)c1ccccc1	104	130*	-1	0	107	-2	104
C=CCNC(=O)c1ccc(-c2cccc([N+](=O)[O-])c2)o1	103	96	-3	.	.	.	.
O=C(COC(=O)Cn1cc(C(F)(F)F)ccc1=O)NCc1ccccc1	.	.	.	-9	.	.	.
O=C1c2ccccc2N2C(=O)c3ccccc3C2N1Cc1ccccc1 (stereo not given)	112	130*	32	-11	103	-3	102
CCOC(=O)C(NC(=O)Nc1ccc(F)cc1F)(Oc1ccc(F)cc1)C(F)(F)F (stereo not given)	104	128*	3	5	105	8	106
CN(CCC1CCOCC1)C(=O)c1cc(COc2c(F)cccc2F)on1	96	95	-3	-9	.	.	.
CC(=O)N1N=C(N)SC12CCCC2	97	89	-1	-7	.	.	.
O=C(COC(=O)c1ccc(-n2cnnn2)cc1)c1ccc(Br)cc1	.	.	.	14	.	.	.
O=C(NCC1CCCO1)c1ccc(NC(=O)c2cccc([N+](=O)[O-])c2)cc1 (stereo not given)	110	107	11	8	.	.	.
CC1CCCN(CC(=O)Nc2ccc(S(=O)(=O)N3CCCC3)cc2)C1 (stereo not given)	103	102	-1	-4	.	.	.
CC(NCCCOc1cccc2ccccc12)c1ccccc1 (stereo not given)	175*	107	18	-23	156	26	110
COC(=O)c1ccnc(/C=N/O)c1	85	80*[inhibitor]	-10	-8	96	-6	102
CCCN(CC(=O)Nc1ccccc1C)C(=O)CC(NC(=O)c1ccccc1)c1ccccc1 (stereo not given)	.	.	.	14	.	.	.
CCOc1ccccc1N(CC(=O)NCCSc1ccccc1)S(C)(=O)=O	119	132*	1	-11	103	0	107
COc1ccccc1N1CCN(CCN2C(=O)C3CCCCN3C2=O)CC1 (stereo not given)	101	98	0	-9	.	.	.
COc1cc2c(C(=O)OCCN(C)C)c(CSc3ccccc3)n(C)c2cc1Br	146*	99	-9	-13	153	28	108
NNC(=O)[C@@H]1C[C@@H]1c1ccccc1	111	153*	0	-5	84	-13	84
Cn1c(O)c(C2=c3ccccc3=NC2=O)[nH]c1=S	96	75*[inhibitor]	-1	-1	96	9	97
CCCCC[C@@H]1C=C(C(=O)O)[C@H](c2ccc(OC)c(OC)c2)N1S(=O)(=O)c1ccc(C)cc1	.	.	.	30	.	.	.

Assay outcomes from PubChem BioAssay.
